Test results published in ChEMBL document CHEMBL3872218, “Synthesis and T-type calcium channel-blocking effects of aryl(1,5-disubstituted-pyrazol-3-yl)methyl sulfonamides for neuropathic pain treatment” (Eur J Med Chem, 2016).

What was measured:
[1] = system: Rattus norvegicus; assay: Antineuropathic pain activity in rat spinal nerve ligation model assessed as effect on cold allodynia by measuring frequency of paw withdrawal at 100 mg/kg, po measured at 1 hr relative to control; type: functional
In short: (§1)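 Spinal nerve ligation rats tested 2 weeks after nerve surgery, 100 mg/kg oral, n = 4 per group. Behaviour re-tested at 1, 3 and 5 h after dosing. Mechanical allodynia: von Frey filament applied five times, every 3–4 s, to the hind paw on a wire mesh floor. Cold allodynia: acetone applied to the plantar hind paw on a metal mesh floor.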

[2] = system: Rattus norvegicus; assay: Antineuropathic pain activity in rat spinal nerve ligation model assessed as effect on cold allodynia by measuring frequency of paw withdrawal at 100 mg/kg, po measured at 3 hrs relative to control; type: functional; in short: as §1
[3] = system: Rattus norvegicus; assay: Antineuropathic pain activity in rat spinal nerve ligation model assessed as effect on mechanical allodynia by measuring frequency of paw withdrawal at 100 mg/kg, po measured at 3 hrs relative to gabapentin; type: functional; in short: as §1
[4] = target: T1, CYP1A2 (Homo sapiens, UniProt P05177); assay: Inhibition of human CYP1A2 assessed as remaining activity at 10 uM using vivid CYP450 substrate measured after 15 mins by fluorescence assay relative to alpha-naphthoflavon; type: ADME; conditions: probe vivid CYP450 substrate, read-out: Activity
T1 sequence (P05177 whole entry): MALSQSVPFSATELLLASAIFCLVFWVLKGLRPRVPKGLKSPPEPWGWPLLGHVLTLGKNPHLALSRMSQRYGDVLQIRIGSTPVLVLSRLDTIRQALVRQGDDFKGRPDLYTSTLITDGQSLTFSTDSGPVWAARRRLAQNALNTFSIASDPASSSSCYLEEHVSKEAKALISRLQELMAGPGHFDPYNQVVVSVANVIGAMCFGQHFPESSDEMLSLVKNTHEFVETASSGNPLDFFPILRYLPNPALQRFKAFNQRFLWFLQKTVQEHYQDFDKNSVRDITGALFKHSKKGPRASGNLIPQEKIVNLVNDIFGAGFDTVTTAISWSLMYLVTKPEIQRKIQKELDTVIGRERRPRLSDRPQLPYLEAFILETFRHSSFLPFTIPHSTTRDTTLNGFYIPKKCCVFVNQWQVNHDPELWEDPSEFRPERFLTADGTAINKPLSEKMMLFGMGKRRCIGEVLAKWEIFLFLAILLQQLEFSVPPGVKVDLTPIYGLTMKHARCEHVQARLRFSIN
In short: (§2)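 Vivid fluorescence CYP assay: test compound at […] in water, mixed with BACULOSOMES master pre-mix and regeneration system, preincubated 15 min at 37 °C. Reaction started with Vivid substrate and NADPH. Remaining activity read by fluorescence as % of control, triplicate, mean ± SD. Isoform-specific reference inhibitors: α-naphthoflavone (1A2), sulfaphenazole (2C9), quinidine (2D6), ketoconazole (3A4).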

[5] = system: Rattus norvegicus; assay: Antineuropathic pain activity in rat spinal nerve ligation model assessed as effect on mechanical allodynia by measuring frequency of paw withdrawal at 100 mg/kg, po measured at 5 hrs relative to control; type: functional; in short: as §1
[6] = Metabolic stability in human liver microsomes assessed as compound remaining at 1 uM in presence of NADPH as cofactor by LC-MS/MS method; type: ADME; conditions: read-out: Stability
In short: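 Pooled mixed-gender human liver microsomes incubated with compound at 37 °C with NADPH as cofactor. Result given as % parent compound remaining.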

[7] = target: CYP2C9 (Homo sapiens, UniProt P11712); assay: Inhibition of human CYP2C9 assessed as remaining activity at 10 uM using vivid CYP450 substrate measured after 15 mins by fluorescence assay relative to sulfaphenazol; type: ADME; conditions: probe vivid CYP450 substrate, read-out: Activity; in short: as §2
[8] = target: T2, Voltage-dependent T-type calcium channel subunit alpha-1G (Homo sapiens, UniProt O43497); assay: Inhibition of Cav3.1 alpha1G (unknown origin) expressed in HEK293 cells by whole-cell patch clamp method; type: cell-based
T2 sequence (O43497 whole entry): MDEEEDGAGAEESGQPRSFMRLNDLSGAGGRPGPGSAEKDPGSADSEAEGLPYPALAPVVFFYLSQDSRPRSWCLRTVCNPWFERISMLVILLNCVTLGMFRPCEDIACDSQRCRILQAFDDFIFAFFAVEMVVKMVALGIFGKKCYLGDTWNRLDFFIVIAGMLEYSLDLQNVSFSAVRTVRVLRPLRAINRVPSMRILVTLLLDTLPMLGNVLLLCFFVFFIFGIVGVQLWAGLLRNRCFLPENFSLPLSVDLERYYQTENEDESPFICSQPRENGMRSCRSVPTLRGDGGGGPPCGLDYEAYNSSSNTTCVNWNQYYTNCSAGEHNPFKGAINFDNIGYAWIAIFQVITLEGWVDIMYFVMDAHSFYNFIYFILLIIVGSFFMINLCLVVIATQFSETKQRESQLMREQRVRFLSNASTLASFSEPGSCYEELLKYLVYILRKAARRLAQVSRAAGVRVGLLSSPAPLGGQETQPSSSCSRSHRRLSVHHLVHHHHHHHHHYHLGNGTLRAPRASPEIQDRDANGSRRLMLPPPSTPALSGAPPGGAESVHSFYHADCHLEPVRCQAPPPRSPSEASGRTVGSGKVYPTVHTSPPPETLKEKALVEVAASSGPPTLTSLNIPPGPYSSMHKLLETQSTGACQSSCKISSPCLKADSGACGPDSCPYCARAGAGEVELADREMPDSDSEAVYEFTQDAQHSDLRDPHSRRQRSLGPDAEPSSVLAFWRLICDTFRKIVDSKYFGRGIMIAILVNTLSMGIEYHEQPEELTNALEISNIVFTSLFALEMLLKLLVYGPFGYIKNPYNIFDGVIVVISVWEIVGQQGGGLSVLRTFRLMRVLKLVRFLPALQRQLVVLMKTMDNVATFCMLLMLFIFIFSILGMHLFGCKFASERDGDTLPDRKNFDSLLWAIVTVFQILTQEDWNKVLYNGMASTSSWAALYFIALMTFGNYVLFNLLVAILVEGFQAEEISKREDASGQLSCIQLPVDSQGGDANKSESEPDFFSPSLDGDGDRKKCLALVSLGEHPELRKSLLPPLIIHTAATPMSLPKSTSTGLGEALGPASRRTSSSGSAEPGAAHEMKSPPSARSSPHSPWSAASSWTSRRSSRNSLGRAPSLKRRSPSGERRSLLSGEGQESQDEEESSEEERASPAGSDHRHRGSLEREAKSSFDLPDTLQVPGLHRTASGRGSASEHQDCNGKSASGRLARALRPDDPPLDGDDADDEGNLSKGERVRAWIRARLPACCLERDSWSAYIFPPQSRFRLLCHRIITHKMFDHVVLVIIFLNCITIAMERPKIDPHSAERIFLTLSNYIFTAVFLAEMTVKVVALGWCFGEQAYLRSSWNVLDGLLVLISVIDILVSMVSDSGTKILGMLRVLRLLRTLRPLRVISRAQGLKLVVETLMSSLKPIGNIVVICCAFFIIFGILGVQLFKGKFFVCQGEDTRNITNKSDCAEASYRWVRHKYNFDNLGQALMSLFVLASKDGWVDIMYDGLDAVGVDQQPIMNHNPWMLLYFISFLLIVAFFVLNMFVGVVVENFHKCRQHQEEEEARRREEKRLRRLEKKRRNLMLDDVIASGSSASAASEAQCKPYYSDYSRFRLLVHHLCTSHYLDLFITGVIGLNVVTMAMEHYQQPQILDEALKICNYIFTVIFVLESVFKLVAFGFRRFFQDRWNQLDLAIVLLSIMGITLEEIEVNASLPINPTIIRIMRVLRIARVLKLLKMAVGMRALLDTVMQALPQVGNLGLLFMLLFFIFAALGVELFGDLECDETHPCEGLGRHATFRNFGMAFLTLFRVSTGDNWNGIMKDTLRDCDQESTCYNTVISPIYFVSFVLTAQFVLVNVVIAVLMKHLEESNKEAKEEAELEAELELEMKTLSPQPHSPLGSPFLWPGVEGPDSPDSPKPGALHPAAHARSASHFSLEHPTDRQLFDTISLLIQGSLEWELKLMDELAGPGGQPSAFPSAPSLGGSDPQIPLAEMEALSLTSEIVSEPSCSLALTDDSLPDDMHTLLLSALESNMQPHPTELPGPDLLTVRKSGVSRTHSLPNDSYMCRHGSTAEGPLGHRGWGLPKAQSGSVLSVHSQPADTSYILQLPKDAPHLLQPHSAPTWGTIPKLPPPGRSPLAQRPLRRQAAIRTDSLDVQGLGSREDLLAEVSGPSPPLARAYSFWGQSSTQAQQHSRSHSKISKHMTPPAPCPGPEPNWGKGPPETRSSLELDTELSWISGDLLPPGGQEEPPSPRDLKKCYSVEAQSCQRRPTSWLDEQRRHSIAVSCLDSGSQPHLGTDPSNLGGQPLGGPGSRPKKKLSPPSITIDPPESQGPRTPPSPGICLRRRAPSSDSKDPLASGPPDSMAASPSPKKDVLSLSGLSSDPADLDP
In short: (§3)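 Whole-cell patch clamp on HEK293 cells expressing Cav3.1 or Cav3.2. T-type currents evoked every 15 s by a 50-ms step from −100 mV to −30 mV. External solution (mM): 140 NaCl, 2 CaCl₂, 10 HEPES, 10 glucose, pH 7.4.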

[9] = system: Rattus norvegicus; assay: Antineuropathic pain activity in rat spinal nerve ligation model assessed as effect on mechanical allodynia by measuring frequency of paw withdrawal at 100 mg/kg, po measured at 1 hr relative to control; type: functional; in short: as §1
[10] = system: Rattus norvegicus; assay: Poteny index, ratio of test compound to mibefradil antineuropathic pain activity in rat spinal nerve ligation model assessed as effect on mechanical allodynia by measuring frequency of paw withdrawal at 100 mg, po measured after 1 hr; type: functional
[11] = system: Rattus norvegicus; assay: Antineuropathic pain activity in rat spinal nerve ligation model assessed as effect on cold allodynia by measuring frequency of paw withdrawal at 100 mg/kg, po measured at 3 hrs relative to gabapentin; type: functional; in short: as §1
[12] = system: Rattus norvegicus; assay: Antineuropathic pain activity in rat spinal nerve ligation model assessed as effect on cold allodynia by measuring frequency of paw withdrawal at 100 mg/kg, po measured at 1 hr relative to gabapentin; type: functional; in short: as §1
[13] = system: Rattus norvegicus; assay: Antineuropathic pain activity in rat spinal nerve ligation model assessed as effect on mechanical allodynia by measuring frequency of paw withdrawal at 100 mg/kg, po measured at 5 hrs relative to gabapentin; type: functional; in short: as §1
[14] = target: Voltage-gated inwardly rectifying potassium channel KCNH2 (Homo sapiens, UniProt Q12809); assay: Inhibition of human ERG expressed in CHOK1 cells by whole-cell patch clamp method; type: cell-based, CHO-K1
[15] = target: CYP3A4 (Homo sapiens, UniProt P08684); assay: Inhibition of human CYP3A4 assessed as remaining activity at 10 uM using vivid CYP450 substrate measured after 15 mins by fluorescence assay relative to ketoconazole; type: ADME; conditions: probe vivid CYP450 substrate, read-out: Activity; in short: as §2
[16] = target: T3, Voltage-dependent T-type calcium channel subunit alpha-1H (Homo sapiens, UniProt O95180); assay: Inhibition of Cav3.2 alpha1H (unknown origin) expressed in HEK293 cells assessed as decrease in KCl-induced depolarization mediated intracellular Ca2+ level at 10 uM by fluo3/AM based high throughput screening assay relative to control; type: cell-based
T3 sequence (O95180 whole entry): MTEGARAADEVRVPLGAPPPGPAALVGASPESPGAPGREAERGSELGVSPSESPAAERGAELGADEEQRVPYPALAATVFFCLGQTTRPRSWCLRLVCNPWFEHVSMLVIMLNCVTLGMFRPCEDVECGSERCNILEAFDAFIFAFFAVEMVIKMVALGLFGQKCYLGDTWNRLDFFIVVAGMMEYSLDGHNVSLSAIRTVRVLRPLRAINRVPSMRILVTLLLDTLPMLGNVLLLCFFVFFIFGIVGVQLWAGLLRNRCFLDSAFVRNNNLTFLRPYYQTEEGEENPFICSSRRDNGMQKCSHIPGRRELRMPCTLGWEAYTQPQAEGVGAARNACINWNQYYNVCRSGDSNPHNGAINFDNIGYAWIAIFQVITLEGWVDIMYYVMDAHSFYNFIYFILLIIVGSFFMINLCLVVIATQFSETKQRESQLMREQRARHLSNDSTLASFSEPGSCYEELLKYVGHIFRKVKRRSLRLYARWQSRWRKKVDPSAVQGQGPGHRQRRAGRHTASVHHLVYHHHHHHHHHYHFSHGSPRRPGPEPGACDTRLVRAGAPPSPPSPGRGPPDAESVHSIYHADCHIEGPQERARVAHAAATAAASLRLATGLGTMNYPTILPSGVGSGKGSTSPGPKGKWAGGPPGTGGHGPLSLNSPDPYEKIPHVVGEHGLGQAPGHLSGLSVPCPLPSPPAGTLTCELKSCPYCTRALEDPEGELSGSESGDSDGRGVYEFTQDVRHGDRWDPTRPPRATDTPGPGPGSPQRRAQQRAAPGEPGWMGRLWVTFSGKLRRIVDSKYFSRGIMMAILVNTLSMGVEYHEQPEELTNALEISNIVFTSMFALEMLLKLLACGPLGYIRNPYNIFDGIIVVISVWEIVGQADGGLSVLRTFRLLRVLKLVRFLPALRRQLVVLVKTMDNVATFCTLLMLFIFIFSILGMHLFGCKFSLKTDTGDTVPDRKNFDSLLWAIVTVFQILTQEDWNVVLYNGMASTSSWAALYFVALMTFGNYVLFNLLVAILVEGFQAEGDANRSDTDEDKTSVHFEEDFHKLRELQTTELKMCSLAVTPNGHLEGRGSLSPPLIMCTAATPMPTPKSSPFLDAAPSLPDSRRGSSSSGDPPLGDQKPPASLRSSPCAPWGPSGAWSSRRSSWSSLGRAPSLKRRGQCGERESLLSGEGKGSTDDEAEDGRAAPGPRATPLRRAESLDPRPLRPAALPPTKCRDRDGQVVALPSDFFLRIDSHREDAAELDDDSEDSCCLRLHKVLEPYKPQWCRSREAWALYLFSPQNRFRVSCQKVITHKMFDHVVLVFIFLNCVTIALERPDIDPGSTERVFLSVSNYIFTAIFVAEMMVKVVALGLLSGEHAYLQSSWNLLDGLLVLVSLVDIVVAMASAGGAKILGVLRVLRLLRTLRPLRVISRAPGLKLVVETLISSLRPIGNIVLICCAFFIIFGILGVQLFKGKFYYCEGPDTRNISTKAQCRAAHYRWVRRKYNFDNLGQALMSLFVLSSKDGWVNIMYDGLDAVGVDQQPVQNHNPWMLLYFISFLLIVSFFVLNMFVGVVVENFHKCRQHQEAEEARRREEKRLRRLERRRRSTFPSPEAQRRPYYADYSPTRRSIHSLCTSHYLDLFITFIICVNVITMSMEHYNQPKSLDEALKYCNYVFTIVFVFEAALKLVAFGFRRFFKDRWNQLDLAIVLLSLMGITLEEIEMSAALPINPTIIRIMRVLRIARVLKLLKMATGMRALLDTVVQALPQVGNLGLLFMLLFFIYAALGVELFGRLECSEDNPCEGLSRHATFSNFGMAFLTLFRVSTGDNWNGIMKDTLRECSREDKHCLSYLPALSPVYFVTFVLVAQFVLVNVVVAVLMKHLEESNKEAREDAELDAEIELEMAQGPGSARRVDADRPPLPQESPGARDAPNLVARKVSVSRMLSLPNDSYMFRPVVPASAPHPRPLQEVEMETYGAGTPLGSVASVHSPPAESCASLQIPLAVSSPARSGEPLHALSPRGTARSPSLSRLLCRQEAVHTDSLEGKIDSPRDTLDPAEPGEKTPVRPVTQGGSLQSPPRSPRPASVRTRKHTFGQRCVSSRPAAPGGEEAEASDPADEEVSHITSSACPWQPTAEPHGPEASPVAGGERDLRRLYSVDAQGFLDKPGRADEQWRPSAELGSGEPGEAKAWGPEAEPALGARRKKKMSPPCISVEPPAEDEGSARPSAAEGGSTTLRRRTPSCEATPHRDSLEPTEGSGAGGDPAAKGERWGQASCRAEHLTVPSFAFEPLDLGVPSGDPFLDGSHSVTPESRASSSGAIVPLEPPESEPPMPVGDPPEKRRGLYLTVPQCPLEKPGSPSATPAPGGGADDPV
In short: (§4)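 HEK293 cells stably expressing Cav3.1 or Cav3.2 plated at 4 × 10⁴ cells/well and used the next day. Loaded 60 min at room temperature with […] fluo3/AM plus 0.001% Pluronic F-127 in HEPES-buffered saline (1.8 mM CaCl₂, pH 7.4). Ca²⁺ fluorescence read on FDSS6000 as % inhibition, compound at […].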

[17] = target: CYP2D6 (Homo sapiens, UniProt P10635); assay: Inhibition of human CYP2D6 assessed as remaining activity at 10 uM using vivid CYP450 substrate measured after 15 mins by fluorescence assay relative to quinidine; type: ADME; conditions: probe vivid CYP450 substrate, read-out: Activity; in short: as §2
[18] = system: Rattus norvegicus; assay: Antineuropathic pain activity in rat spinal nerve ligation model assessed as effect on mechanical allodynia by measuring frequency of paw withdrawal at 100 mg/kg, po measured at 3 hrs relative to control; type: functional; in short: as §1
[19] = system: Rattus norvegicus; assay: Antineuropathic pain activity in rat spinal nerve ligation model assessed as effect on cold allodynia by measuring frequency of paw withdrawal at 100 mg/kg, po measured at 5 hrs relative to gabapentin; type: functional; in short: as §1
[20] = target: T3, Voltage-dependent T-type calcium channel subunit alpha-1H; assay: Inhibition of Cav3.2 alpha1H (unknown origin) expressed in HEK293 cells by whole-cell patch clamp method; type: cell-based; in short: as §3
[21] = species on record: Homo sapiens; assay: Inhibition of N-type Ca2+ channel (unknown origin) at 10 uM by whole-cell patch clamp method relative to control
[22] = target: T2, Voltage-dependent T-type calcium channel subunit alpha-1G; assay: Inhibition of Cav3.1 alpha1G (unknown origin) expressed in HEK293 cells assessed as decrease in KCl-induced depolarization mediated intracellular Ca2+ level at 10 uM by fluo3/AM based high throughput screening assay relative to control; type: cell-based; in short: as §4
[23] = system: Rattus norvegicus; assay: Poteny index, ratio of test compound to gabapentin antineuropathic pain activity in rat spinal nerve ligation model assessed as effect on mechanical allodynia by measuring frequency of paw withdrawal at 100 mg, po measured after 1 hr; type: functional
[24] = system: Rattus norvegicus; assay: Antineuropathic pain activity in rat spinal nerve ligation model assessed as effect on cold allodynia by measuring frequency of paw withdrawal at 100 mg/kg, po measured at 5 hrs relative to control; type: functional; in short: as §1
[25] = system: Rattus norvegicus; assay: Antineuropathic pain activity in rat spinal nerve ligation model assessed as effect on mechanical allodynia by measuring frequency of paw withdrawal at 100 mg/kg, po measured at 1 hr relative to gabapentin; type: functional; in short: as §1

## CC(C)Cc1cc(CNS(=O)(=O)c2ccccc2)nn1-c1ccccc1
[1]
  MPE: 103.9%
[2]
  MPE: 81.73%
[3]
  MPE: 64.01%
[4]
  activity at 0.25 h, 10 µM: 36.6%
[5]
  MPE: 30.91%
[6]
  remaining at 1 µM: 13.9%
[7]
  activity at 0.25 h, 10 µM: 38.4%
[8]
  IC50: 5.65 µM
[9]
  MPE: 45.95%
[10]
  Ratio: 3
[11]
  MPE: 101.52%
[12]
  MPE: 236.08%
[13]
  MPE: 68.26%
[14]
  IC50: 21 µM
[15]
  activity at 0.25 h, 10 µM: 69.6%
[16]
  inhibition: 63.9%
[17]
  activity at 0.25 h, 10 µM: 208%
[18]
  MPE: 36.45%
[19]
  MPE: 169.88%
[20]
  IC50: 5.8 µM
[21]
  inhibition: 38.2%
[22]
  inhibition: 61.4%
[23]
  Ratio: 3
[24]
  MPE: 74.17%
[25]
  MPE: 416.59%
